Source: PubChem (several laboratories)
The list is not random: actives were taken first. Their share in the collection is about 2.1%.
MC4R barr agon = MC4R agonists recruiting beta-arrestin, primary screen, cell-based, luminescence, agonist arm of biased-ligand search | U2OS MC4R beta-arrestin complementation; percent of melanotan II response, DMSO zero | activation, % at 8.9 µM | actives 0.98% (n = 360,000) | AID 540308, 2011;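 active = activation above a per-plate cutoff, the mean activation of sample wells on that plate plus 3 SD, cut at about 8% in these data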
Target sequence (P32245 whole entry, looked up): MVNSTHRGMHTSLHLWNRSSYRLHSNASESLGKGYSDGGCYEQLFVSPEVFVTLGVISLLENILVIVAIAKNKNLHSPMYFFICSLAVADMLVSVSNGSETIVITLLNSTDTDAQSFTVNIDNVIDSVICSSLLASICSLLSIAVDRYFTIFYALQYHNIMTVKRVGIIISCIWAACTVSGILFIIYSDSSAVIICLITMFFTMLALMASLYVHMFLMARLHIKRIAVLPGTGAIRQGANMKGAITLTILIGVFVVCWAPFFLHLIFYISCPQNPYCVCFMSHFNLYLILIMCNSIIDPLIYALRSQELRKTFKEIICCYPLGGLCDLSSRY
MC4R antagonist = MC4R antagonists of cAMP signaling, primary screen, cell-based, TR-FRET, antagonist arm of biased-ligand search; Melanocortin receptor 4 (Homo sapiens), P32245; MC4R-expressing cells, MTII-stimulated cAMP, LANCE TR-FRET; inhibition, % at 6.5 µM; actives 0.48% (n = 360,000);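 active = inhibition above its plate's cutoff, the mean of tested wells on that plate plus 3 SD, cut at about 29% in these data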;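 also: 0% = Melanotan II alone and 100% = Melanotan II plus saturating MCL0020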
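system = U2OS cells with stable human MC4R expression | also added = Melanotan II challenge after compound preincubation | dosing = one concentration, 6.5 µM nominal | incubation = compound 30 min, challenge 1 h, detection 1 h | measured by = TR-FRET with Eu-cAMP and labeled anti-cAMP, 671 nm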
SMARCA2 activ = SMARCA2 (BRM) function activators, primary screen, cell-based, luminescence, high throughput; MG213 cells, MMTV-luciferase reporter, dexamethasone, overnight; activation, % at 9.1 µM; actives 1% (n = 370,000); in the data active = activation above about 7.8%;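 also: 0% = vehicle wells and 100% = reference activator wells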
CFTR F508del cor = F508del CFTR correction, initial screen, CFBE line, single point. CFBE cells, YFP halide quenching; stimulated with forskolin plus potentiator P3; % fluorescence drop versus neutral controls. activity (quench increase), % at 7.58 µM. actives 0.36% (n = 350,000);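 active = mean added fluorescence quench of at least 8% versus neutral control, with both replicates also reaching 8%; inconclusive = only one of the mean or replicate conditions met; inactive = mean below 8% and not both replicates reaching 8%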;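 also: cells transiently co-express mutant CFTR-F508del with the halide-sensitive YFP; corrector assay measuring rescue of mutant channel to the surface after 24 h compound exposure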
SMARCA2 conf = SMARCA2 (BRM) function activators, confirmation, cell-based, luminescence, triplicate. shares compounds with SMARCA2 activ. AID 652260, 2013. activation, % at 9.1 µM. actives 30% (n = 3,500). MG213 cells, MMTV-luciferase with dexamethasone, overnight; MG213 cells expressing E1A, Rb sequestered; DMSO wells 0%, reference activator 100%;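 active = activation above its plate's cutoff, the mean activation of tested wells plus 3 SD, cut at about 7.9% in these data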
VP16 Luc act = GAL4-VP16 luciferase reporter activation, counter-screen for SMARCA2 (BRM) activator project, cell-based, pG5luc, luminescence, high throughput; shares compounds with SMARCA2 activ; HEK293 GAL4-VP16 pG5luc reporter; scaled: DMSO wells 0%, SAHA wells 100%; activation, % at 9.1 µM; actives 41% (n = 3,500); AID 686939, 2013;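 active = activation above the solvent-only control well mean plus 3 SD, averaged across control plates, cut at about 5.2% in these data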
* marks the source's active call; other numbers are inactive results.

CCC(=O)Nc1ccc(NC(=O)CSc2nnnn2-c2cccnc2)cc1C was read as MC4R barr agon -2, MC4R antagonist 7, SMARCA2 activ 9.7*, CFTR F508del cor 3, SMARCA2 conf -2 and VP16 Luc act 1.
`CC(C)C(=O)Nc1cccc(NC(=O)c2cc3ccccc3o2)c1` gave MC4R barr agon -1, MC4R antagonist -5, SMARCA2 activ 9.4*, SMARCA2 conf 7 and VP16 Luc act 10*.
CCN(C(=O)c1ccc(NC(C)=O)cc1)c1ccccc1C was read as MC4R barr agon 0, MC4R antagonist 9 and SMARCA2 activ 2.
Screening CC(=O)N1[C@@H]2c3ccc(-c4ccccc4F)c(=O)n3C[C@@H]2[C@@H](CO)[C@@H]1C(=O)NCC1CC1 returned CFTR F508del cor -3.
CCOc1ccc(Cl)cc1/C=C1/C(=O)ON=C1C was read as MC4R barr agon -1, MC4R antagonist -5, SMARCA2 activ 8.0*, CFTR F508del cor -3, SMARCA2 conf 5 and VP16 Luc act 1.
For COc1cc(C)ccc1OCc1cc(C(=O)N2CCN(C)C[C@@H]2c2ccccc2)no1 the results were MC4R barr agon 2, MC4R antagonist -3, SMARCA2 activ 8.7*, CFTR F508del cor 0, SMARCA2 conf 4 and VP16 Luc act 2.
COc1ccc2c(=O)cc(-c3ccccc3F)oc2c1 was read as MC4R barr agon -3, MC4R antagonist 17, SMARCA2 activ 9.9*, CFTR F508del cor -2, SMARCA2 conf 8.4* and VP16 Luc act 5.6*.
`Oc1ccc(-c2nccc(-c3ccccn3)n2)cc1` gave MC4R barr agon 1, MC4R antagonist -18, SMARCA2 activ 10*, CFTR F508del cor -2, SMARCA2 conf 8 and VP16 Luc act 8.1*.
Screening O=C(CSc1nnc(-c2cccnc2)n1-c1ccccc1)c1ccccc1Cl returned SMARCA2 activ 8.6*, SMARCA2 conf 2 and VP16 Luc act 1.
For O=C(CCl)N(c1ccccc1)c1ccccc1 the results were MC4R barr agon 2, MC4R antagonist 16, SMARCA2 activ -12 and CFTR F508del cor -1.
Screening O=C(CSc1cccc[n+]1[O-])Nc1cc2c(cc1Cl)C(=O)c1ccccc1C2=O returned MC4R barr agon -1, MC4R antagonist -1, SMARCA2 activ 12*, CFTR F508del cor -2, SMARCA2 conf 13* and VP16 Luc act 7.3*.
Screening COCCN1CCN(c2c(C)c(C)nc3cc(-c4cccc(OC)c4)nn23)CC1 returned MC4R barr agon -1, MC4R antagonist 1, SMARCA2 activ 11*, CFTR F508del cor 0, SMARCA2 conf 9.7* and VP16 Luc act 5.
Screening Cc1ccc(-c2nc3ccccn3c2NCc2ccc3c(c2)OCO3)cc1 returned MC4R barr agon 0, MC4R antagonist 4, SMARCA2 activ 10*, SMARCA2 conf 8.2* and VP16 Luc act 5.
`C[C@H]1CN([C@@H](C)CO)C(=O)c2cccc(NC(=O)c3ccncc3)c2O[C@@H]1CN(C)Cc1ccccc1` gave CFTR F508del cor 0.
`COc1ccc(S(=O)(=O)N(C)C[C@H]2Oc3ccc(NC(=O)CCCN(C)C)cc3CC(=O)N([C@H](C)CO)C[C@@H]2C)cc1` gave CFTR F508del cor -1.
`CCN1CCN(C(c2cccc(OC)c2)c2sc3nc(C)nn3c2O)CC1` (configuration not stated) gave MC4R barr agon -1, MC4R antagonist -1 and SMARCA2 activ 0.
Screening OCC1OC(n2cnc3c(SCc4ccccc4)ncnc32)C(O)C1O (configuration not stated) returned MC4R barr agon -3, MC4R antagonist 0, SMARCA2 activ 8.7*, CFTR F508del cor 6, SMARCA2 conf 13* and VP16 Luc act 1.
Screening O=C(c1cc2cc(Cl)ccc2oc1=O)N1CCOCC1 returned MC4R barr agon 0, MC4R antagonist 1 and SMARCA2 activ -1.
Cc1nc(CS(=O)(=O)c2ccccc2)cc(Sc2ccccc2Cl)n1 was read as MC4R barr agon -1, MC4R antagonist 4, SMARCA2 activ 8.2*, SMARCA2 conf 7 and VP16 Luc act 6.9*.
C/C=C/c1ccc([C@H]2[C@@H](CO)N(c3nc(C)c(C)s3)[C@@H]2CNCC(C)C)cc1 was read as CFTR F508del cor 4.
Screening O=C(/C=C/c1ccccc1Cl)Nc1ccc(-c2nnc3n2CCCCC3)cc1 returned MC4R barr agon 1, MC4R antagonist 3, SMARCA2 activ 10*, SMARCA2 conf -4 and VP16 Luc act -1.
For C[C@@H]1CN([C@@H](C)CO)C(=O)c2c(c3ccccc3n2C)-c2ccccc2CO[C@@H]1CN(C)C(=O)[C@H]1CCCN1C the results were CFTR F508del cor 0.
COc1cc(/C=N/NC(=O)c2cccs2)ccc1OCc1ccccc1 was read as MC4R barr agon 6, MC4R antagonist -6 and SMARCA2 activ -2.
`COCCNC(=O)NC12CC3CC(CC(C3)C1)C2` gave MC4R barr agon -2, MC4R antagonist 2, SMARCA2 activ 1 and CFTR F508del cor -4.
Screening O=C(NC1CCCC1)C1C(c2ccc(C(F)(F)F)cc2)=Nc2ccccc2N1C(=O)c1ccccc1 (configuration not stated) returned SMARCA2 activ 13*, CFTR F508del cor -1, SMARCA2 conf 4 and VP16 Luc act 5.8*.
For CC(C)NC(=O)NC(=O)COC(=O)c1cccc(OC(F)F)c1 the results were MC4R barr agon -4, MC4R antagonist 16, SMARCA2 activ -2 and CFTR F508del cor -1.
`Cc1cc2c([nH]c3ccccc32)c(C)n1` gave MC4R barr agon 0, MC4R antagonist 0, SMARCA2 activ -2 and CFTR F508del cor 1.
Cc1cc(C)cc(Cn2ncc(Cl)c(Cl)c2=O)c1 was read as SMARCA2 activ 5 and CFTR F508del cor -9.
COc1ccc2oc(-c3ccncc3)cc(=O)c2c1 was read as MC4R barr agon 1, MC4R antagonist -1, SMARCA2 activ 8.7*, CFTR F508del cor 1, SMARCA2 conf 13* and VP16 Luc act 6.5*.
For COc1ccccc1-c1ccc([C@H]2[C@H](C#N)N[C@@H]2CO)cc1 the results were CFTR F508del cor -6.
For CC(C)C[C@H]1CN([C@@H](Cc2ccc(O)cc2)CN2CCC[C@@H]2CN2C(=O)C(=O)NC[C@@H]2Cc2ccccc2)C(=O)C(=O)N1CC1CCCCCC1 the results were MC4R barr agon 0, MC4R antagonist 3, SMARCA2 activ 0 and CFTR F508del cor 2.
